Data reported in ChEMBL document CHEMBL1155278, “3,4-Diaryl-isoxazoles and -imidazoles as potent dual inhibitors of p38alpha mitogen activated protein kinase and casein kinase 1delta” (J Med Chem, 2009).

Tests used:
[1] = target: T1, Serine/threonine-protein kinase 3 (Homo sapiens) (UniProt Q13188); assay: Inhibition of MST2 assessed as residual activity at 10 uM by Cherenkov counting relative to control in presence of 20 uM ATP
T1 sequence (whole entry): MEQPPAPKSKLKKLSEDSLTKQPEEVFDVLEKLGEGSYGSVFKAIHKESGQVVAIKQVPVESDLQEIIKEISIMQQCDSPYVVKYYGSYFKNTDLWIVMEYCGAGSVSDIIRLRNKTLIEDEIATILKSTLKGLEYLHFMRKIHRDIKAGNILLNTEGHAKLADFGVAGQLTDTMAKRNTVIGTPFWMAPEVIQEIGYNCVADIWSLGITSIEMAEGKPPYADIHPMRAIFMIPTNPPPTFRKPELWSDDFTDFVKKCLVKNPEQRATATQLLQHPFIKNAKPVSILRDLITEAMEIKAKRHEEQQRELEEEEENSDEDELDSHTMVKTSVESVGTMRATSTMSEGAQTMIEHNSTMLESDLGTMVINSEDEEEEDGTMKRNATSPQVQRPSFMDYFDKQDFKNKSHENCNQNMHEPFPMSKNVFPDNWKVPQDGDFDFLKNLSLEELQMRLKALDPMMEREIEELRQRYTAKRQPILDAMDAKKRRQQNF

[2] = target: Serine/threonine-protein kinase PAK 5 (Homo sapiens) (UniProt Q9P286); assay: Inhibition of PAK5 assessed as residual activity at 10 uM by Cherenkov counting relative to control in presence of 20 uM ATP
[3] = target: RAC-beta serine/threonine-protein kinase (Homo sapiens) (UniProt P31751); assay: Inhibition of PKBbeta assessed as residual activity at 10 uM by Cherenkov counting relative to control in presence of 50 uM ATP
In short: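 Single-concentration profiling at 10 μM in a 78-kinase panel. Kinase activity is expressed as a percentage of control assays run without compound.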

[4] = target: Ribosomal protein S6 kinase alpha-5 (Homo sapiens) (UniProt O75582); assay: Inhibition of MSK1 assessed as residual activity at 10 uM by Cherenkov counting relative to control in presence of 20 uM ATP
[5] = target: T2, Dual specificity tyrosine-phosphorylation-regulated kinase 3 (Homo sapiens) (UniProt O43781); assay: Inhibition of DYRK3 assessed as residual activity at 10 uM by Cherenkov counting relative to control in presence of 5 uM ATP
T2 sequence (whole entry): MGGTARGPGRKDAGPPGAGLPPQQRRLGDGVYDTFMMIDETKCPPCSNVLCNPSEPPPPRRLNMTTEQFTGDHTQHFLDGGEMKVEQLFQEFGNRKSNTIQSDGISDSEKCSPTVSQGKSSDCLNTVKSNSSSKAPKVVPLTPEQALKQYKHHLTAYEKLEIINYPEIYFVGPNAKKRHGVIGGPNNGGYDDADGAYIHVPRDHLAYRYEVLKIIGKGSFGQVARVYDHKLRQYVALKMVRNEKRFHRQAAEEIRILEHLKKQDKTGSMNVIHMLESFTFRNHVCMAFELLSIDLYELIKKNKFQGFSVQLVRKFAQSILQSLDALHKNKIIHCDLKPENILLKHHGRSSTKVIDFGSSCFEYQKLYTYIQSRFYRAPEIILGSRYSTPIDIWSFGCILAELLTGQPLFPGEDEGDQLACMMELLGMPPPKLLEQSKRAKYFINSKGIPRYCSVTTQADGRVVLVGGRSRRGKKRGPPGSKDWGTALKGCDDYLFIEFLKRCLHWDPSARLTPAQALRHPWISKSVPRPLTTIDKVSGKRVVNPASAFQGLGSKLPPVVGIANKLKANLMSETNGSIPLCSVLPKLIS
In short: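 Single-point profiling at 10 µM in a panel of 78 protein kinases. Kinase activity is expressed as a percentage relative to control assays without compound.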

[6] = Inhibition of PHK assessed as residual activity at 10 uM by Cherenkov counting relative to control
[7] = target: Mitogen-activated protein kinase 11 (Homo sapiens) (UniProt Q15759); assay: Inhibition of p38beta at 0.1 uM by Cherenkov counting
In short: (§1)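 Single-concentration screen at 0.1 μM in a 76-kinase panel. ATP for each kinase was set near its Km for ATP. Residual activity is given as a percentage of control assays without compound, mean of n = 3 ± SD.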

[8] = target: T3, Serine/threonine-protein kinase TBK1 (Homo sapiens) (UniProt Q9UHD2); assay: Inhibition of TBK1 assessed as residual activity at 0.1 uM by Cherenkov counting relative to control in presence of 50 uM ATP; in short: as §1
T3 sequence (whole entry): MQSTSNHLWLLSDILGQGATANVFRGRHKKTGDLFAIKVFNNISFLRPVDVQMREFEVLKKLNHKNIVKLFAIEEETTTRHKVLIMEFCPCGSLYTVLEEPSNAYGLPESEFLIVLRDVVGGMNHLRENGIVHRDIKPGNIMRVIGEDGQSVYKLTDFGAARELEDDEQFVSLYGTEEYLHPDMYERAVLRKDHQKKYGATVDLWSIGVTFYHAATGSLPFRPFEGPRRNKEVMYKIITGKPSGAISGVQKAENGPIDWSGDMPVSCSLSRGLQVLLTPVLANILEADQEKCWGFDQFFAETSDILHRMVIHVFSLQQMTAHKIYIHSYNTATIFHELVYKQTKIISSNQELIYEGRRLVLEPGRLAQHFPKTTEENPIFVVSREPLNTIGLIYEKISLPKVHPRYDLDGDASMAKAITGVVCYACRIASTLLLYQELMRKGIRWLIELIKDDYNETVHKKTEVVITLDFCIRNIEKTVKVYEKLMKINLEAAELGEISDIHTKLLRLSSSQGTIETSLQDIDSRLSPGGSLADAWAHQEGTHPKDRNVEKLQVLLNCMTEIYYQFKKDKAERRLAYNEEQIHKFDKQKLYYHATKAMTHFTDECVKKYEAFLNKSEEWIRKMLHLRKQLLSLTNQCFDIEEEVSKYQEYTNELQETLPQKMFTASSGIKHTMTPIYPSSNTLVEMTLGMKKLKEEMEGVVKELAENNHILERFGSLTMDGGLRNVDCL

[9] = target: Rho-associated protein kinase 2 (Homo sapiens) (UniProt O75116); assay: Inhibition of ROCK2 assessed as residual activity at 0.1 uM by Cherenkov counting relative to control in presence of 20 uM ATP; in short: as §1
[10] = target: Mitogen-activated protein kinase 3 (Homo sapiens) (UniProt P27361); assay: Inhibition of ERK1 assessed as residual activity at 0.1 uM by Cherenkov counting relative to control in presence of 5 uM ATP
In short: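 Single-concentration screen at 0.1 µM across a panel of 76 protein kinases. Each kinase was run at an ATP concentration approximating its ATP Km. Results are % mean residual activity versus control assays without compound (n = 3 ± SD).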

Ribosomal protein S6 kinase alpha-5 (Homo sapiens), sequence (O75582 whole entry, looked up): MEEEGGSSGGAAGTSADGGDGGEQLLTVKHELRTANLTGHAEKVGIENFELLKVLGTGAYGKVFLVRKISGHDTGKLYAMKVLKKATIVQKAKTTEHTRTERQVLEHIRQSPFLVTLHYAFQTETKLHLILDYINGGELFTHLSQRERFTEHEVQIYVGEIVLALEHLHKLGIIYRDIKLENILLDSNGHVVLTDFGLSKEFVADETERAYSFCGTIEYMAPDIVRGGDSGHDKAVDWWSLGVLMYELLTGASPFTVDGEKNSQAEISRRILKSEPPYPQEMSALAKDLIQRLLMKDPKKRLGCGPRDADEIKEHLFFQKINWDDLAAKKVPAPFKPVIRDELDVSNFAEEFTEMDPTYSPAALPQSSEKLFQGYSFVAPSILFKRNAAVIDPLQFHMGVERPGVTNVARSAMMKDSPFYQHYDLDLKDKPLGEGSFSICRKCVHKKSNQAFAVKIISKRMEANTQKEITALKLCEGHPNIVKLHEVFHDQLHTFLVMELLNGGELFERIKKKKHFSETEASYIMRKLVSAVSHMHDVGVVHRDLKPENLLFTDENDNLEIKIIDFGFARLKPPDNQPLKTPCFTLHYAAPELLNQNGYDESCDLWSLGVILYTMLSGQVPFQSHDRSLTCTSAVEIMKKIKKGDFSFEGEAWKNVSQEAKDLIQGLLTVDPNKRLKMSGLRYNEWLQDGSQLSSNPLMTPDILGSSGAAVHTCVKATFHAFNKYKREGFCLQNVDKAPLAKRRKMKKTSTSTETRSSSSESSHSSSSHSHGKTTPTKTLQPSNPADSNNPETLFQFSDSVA
Mitogen-activated protein kinase 11 (Homo sapiens), sequence (Q15759 whole entry): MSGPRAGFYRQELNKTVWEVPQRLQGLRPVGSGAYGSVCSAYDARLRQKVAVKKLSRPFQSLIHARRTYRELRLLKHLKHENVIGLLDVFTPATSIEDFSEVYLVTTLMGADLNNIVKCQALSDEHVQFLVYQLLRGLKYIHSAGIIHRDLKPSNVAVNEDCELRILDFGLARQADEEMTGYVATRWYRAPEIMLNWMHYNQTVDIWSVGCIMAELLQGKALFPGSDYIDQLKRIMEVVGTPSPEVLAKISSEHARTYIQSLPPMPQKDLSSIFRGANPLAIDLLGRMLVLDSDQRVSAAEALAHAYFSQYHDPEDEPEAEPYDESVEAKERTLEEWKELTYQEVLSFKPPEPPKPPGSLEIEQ
Rho-associated protein kinase 2 (Homo sapiens), sequence (O75116 whole entry, looked up): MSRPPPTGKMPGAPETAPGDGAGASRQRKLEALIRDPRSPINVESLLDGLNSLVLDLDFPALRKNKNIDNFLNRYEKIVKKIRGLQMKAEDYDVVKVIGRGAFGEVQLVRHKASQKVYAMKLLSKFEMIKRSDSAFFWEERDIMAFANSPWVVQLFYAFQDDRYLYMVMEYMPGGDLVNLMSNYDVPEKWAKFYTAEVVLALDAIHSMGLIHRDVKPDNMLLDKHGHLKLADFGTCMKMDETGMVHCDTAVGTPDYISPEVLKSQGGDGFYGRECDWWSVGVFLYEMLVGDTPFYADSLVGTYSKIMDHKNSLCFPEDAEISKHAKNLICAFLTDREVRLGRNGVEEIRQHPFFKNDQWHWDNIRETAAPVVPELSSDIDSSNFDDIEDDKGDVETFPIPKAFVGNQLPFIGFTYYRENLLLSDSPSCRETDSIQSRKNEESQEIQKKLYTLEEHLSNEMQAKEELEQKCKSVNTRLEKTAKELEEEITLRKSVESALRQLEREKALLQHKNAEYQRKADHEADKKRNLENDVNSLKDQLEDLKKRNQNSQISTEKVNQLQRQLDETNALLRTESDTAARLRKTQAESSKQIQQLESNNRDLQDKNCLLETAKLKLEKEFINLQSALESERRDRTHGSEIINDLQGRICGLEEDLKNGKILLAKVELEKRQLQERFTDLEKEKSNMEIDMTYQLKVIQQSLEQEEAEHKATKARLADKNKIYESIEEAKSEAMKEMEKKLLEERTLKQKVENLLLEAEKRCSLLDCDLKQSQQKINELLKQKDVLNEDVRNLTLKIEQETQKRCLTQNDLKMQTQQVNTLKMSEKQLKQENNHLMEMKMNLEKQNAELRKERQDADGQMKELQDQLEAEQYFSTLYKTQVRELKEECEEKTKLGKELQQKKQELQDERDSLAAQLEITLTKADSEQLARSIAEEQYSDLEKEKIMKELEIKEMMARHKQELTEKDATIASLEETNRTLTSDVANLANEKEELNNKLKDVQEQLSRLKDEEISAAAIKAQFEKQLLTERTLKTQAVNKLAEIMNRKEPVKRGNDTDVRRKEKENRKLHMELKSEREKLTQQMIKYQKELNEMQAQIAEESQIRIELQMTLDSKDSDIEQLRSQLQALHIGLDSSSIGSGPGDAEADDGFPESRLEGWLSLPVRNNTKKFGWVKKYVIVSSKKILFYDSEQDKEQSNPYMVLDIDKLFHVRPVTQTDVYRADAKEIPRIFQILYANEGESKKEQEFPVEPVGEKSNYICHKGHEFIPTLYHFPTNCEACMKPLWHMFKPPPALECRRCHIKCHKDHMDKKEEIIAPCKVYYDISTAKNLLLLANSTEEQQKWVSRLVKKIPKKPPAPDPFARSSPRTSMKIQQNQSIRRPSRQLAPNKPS
Mitogen-activated protein kinase 3 (Homo sapiens), sequence (P27361 whole entry): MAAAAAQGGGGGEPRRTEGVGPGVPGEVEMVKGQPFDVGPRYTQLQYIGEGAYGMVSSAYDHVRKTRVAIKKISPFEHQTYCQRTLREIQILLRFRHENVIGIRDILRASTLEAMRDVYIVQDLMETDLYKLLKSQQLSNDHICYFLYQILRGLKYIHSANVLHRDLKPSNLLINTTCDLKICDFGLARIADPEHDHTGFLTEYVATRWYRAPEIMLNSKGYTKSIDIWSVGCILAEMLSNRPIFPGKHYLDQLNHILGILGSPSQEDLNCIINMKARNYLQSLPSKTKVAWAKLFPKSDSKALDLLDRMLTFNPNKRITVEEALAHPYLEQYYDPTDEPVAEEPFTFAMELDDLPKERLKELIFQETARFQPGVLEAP
Serine/threonine-protein kinase PAK 5 (Homo sapiens), sequence (Q9P286 whole entry, looked up): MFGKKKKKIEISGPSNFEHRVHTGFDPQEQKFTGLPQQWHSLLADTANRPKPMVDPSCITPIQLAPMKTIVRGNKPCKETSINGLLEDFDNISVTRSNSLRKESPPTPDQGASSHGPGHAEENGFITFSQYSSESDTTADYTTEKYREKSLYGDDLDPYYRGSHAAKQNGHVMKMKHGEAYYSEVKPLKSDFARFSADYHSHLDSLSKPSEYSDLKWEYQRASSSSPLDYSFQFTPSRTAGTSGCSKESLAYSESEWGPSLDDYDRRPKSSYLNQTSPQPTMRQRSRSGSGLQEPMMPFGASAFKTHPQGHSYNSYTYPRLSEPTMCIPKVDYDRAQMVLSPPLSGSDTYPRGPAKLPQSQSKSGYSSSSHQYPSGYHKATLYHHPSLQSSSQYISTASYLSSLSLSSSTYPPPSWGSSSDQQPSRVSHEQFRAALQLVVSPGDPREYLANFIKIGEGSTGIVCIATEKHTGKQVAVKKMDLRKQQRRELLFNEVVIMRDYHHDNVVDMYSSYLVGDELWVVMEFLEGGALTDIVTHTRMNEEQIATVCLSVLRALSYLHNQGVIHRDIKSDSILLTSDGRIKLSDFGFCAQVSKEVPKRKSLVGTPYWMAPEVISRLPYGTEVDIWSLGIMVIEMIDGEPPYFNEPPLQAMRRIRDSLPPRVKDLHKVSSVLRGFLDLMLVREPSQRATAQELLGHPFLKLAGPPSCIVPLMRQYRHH
RAC-beta serine/threonine-protein kinase (Homo sapiens), sequence (P31751 whole entry): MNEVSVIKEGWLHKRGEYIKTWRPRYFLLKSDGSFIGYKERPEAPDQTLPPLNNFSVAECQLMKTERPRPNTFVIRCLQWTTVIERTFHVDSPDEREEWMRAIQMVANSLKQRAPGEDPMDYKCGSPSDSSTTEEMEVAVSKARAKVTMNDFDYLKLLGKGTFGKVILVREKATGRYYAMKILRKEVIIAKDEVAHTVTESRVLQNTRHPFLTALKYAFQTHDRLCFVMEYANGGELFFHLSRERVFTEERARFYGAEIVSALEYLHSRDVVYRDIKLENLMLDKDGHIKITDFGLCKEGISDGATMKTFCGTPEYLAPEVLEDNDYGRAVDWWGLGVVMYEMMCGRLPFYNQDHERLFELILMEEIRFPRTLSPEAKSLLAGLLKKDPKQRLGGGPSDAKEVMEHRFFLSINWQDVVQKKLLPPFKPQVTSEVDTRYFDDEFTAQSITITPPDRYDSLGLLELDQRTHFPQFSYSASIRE

| Activity [1] [%] | Activity [2] [%] | Activity [3] [%] | Activity [4] [%] | Activity [5] [%] | Activity [6] [%] | inhibition [7] [%] | Activity [8] [%] | Activity [9] [%] | Activity [10] [%] | Structure (SMILES) |
| --- | --- | --- | --- | --- | --- | --- | --- | --- | --- | --- |
| 95 | 98 | 101 | 95 | 97 | 96 |  |  |  |  | CC(C)c1onc(-c2ccc(F)cc2)c1-c1ccncc1 |
| 95 | 94 | 104 | 113 | 101 | 99 |  |  |  |  | CC(C)c1noc(-c2ccc(F)cc2)c1-c1ccncc1 |
|  |  |  |  |  |  | 83 | 103 | 81 | 94 | COc1ccc(/C=C/C(=O)Nc2cc(-c3[nH]c(SC)nc3-c3ccc(F)cc3)ccn2)c(OC)c1 |
|  |  |  |  |  |  | 54 | 106 | 88 | 101 | COc1ccc(/C=C/C(=O)Nc2cc(-c3[nH]c([S+](C)[O-])nc3-c3ccc(F)cc3)ccn2)c(OC)c1 (stereo not given) |
